PubChem BioAssay
Active and inactive are the calls of the source.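 Rule for the calls, unless noted: active = visual image review flags a hit and inhibition of aggregation exceeds 20%; inconclusive = visual hit but inhibition at or below 20%; inactive = no hit on visual image review.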 Where a SMILES comes first, the peptide text is derived from it. The star is where a group is joined. Boc = CC(C)(C)OC(=O)*

Columns and labels:
[1] = inhibitors of TNFa-induced NFkB p65 translocation, primary screen, imaging, HUVEC, MLSMR starter and 10KST1 sets (AID 438;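 active = inhibition above 20% together with a positive visual image hit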;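 note: compound added about 3h40 before a 20 min TNFalpha stimulation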;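 for inhibition: signal is the nuclear over cytoplasmic p65 intensity ratio per well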); conditions: HUVEC TNFa-induced p65 nuclear translocation; cell count: measured here: nuclei count (cytotoxicity indicator), at 2.08 µM; inhibition: at 2 µM, stronger effect = higher value, 0% TNFa-plus-vehicle, 100% no-TNFa wells
[2] = reduction of polyQ htt aggregates in cells – imaging, exon1htt(103Q)mCFP cells, high-content imaging, primary screen (AID 483); conditions: exon1htt(103Q)mCFP cell line, aggregate imaging, at 2 µM; inhibition of aggregation: stronger effect = higher value; nuclei count: measured here: cell count, toxicity;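 note: compound exposure lasted 3 days before fixation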;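 for nuclei count: percent of the per-plate median nuclei count of sample wells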
[3] = endothelial E-selectin expression blockers – imaging, HUVEC, immunofluorescence, MLSMR starter and 10KST1 sets, primary screen (AID 487;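 active = visually confirmed hit in the image check and inhibition above 20%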;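 for inhibition: signal is fraction of cell area covered by stained E-selectin grains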;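 for nuclei count: 100% = median nuclei count of all wells on the same plate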); conditions: HUVEC TNFalpha-induced E-selectin immunofluorescence imaging, at 2 µM; inhibition: stronger effect = higher value; nuclei count: measured here: cell number, toxicity
[4] = target: Voltage-gated potassium channel subunit beta-2 (Rattus norvegicus) (UniProt P62483); assay: inhibitors of rat Kvbeta2 reductase activity – biochemical, NADPH fluorescence, primary screen (AID 622;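 active = fluorescence slope higher than the sample average by over 3 SD, cut at about -0.22 in these data, passing the limit was not always enough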;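 note: slope of raw intensity against log time taken from 70 to 1610 s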); conditions: recombinant KvBeta, 4-cyanobenzaldehyde reduction, at 10 µM, stronger effect = higher value
[5] = target: Voltage-gated potassium channel subunit beta-2 (Rattus norvegicus) (UniProt P62483); assay: enhancers of rat Kvbeta2 NADPH turnover – biochemical, NADPH fluorescence, primary screen (AID 623;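 active = NADPH fluorescence slope more negative than the mean of all samples by about 3 SD, 99.7% confidence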;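 note: fluorescence intensity change per second fitted from 20 to 320 s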); conditions: Recombinant KvBeta, NADPH fluorescence decrease slope, 10 min; at 10 µM; stronger effect = lower value
[6] = target: Muscarinic acetylcholine receptor M4 (Homo sapiens) (UniProt P08173); assay: M4-linked GIRK flux change, two-sided – cell-based, HEK293 M4/GIRK, thallium flux, BTC-AM, M4 allosteric agonist project, primary screen (AID 625;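 active = fluorescence slope after compound addition differing from the mean of all tested samples at 99.7% confidence, mostly higher but some lower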;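 note: thallium influx through GIRK channels coupled to M4 in HEK293 cells with BTC-AM dye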); conditions: at 10 µM, actives lie on both sides
Summary of the method: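 System: HEK293 cells with M4 receptor and GIRK channels | Incubation: Cells overnight at 37 °C, BTC-AM loading 1 h, reads 2 min total | Technique: Kinetic BTC-AM fluorescence sampled at 1 Hz, 10 s pre-addition baseline | Measure: Post-addition slope, 15–24 s, of baseline-normalized fluorescence | Control set: Carbachol positive, DMSO negative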

[7] = blockers of RIG-like receptor reporter activation – cell-based, Sendai virus stimulus, luciferase, 10K MLSCN set, TLR/RLR signaling modifier project, primary screen (AID 602276;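 active = inhibition at or above 50% at 10 µM; inactive = inhibition below 50%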;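 note: firefly luciferase from ISG56 promoter only with Renilla not read in this screen; 0% = Sendai virus plus DMSO and 100% = medium plus DMSO without virus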); conditions: HEK293 RL24 IRF3 luciferase reporter, at 10 µM, stronger effect = higher value
[8] = TLR3 IRF3 reporter activation blockers – cell-based, poly I:C stimulus, luciferase, 10K MLSCN set, primary screen (AID 602277;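 active = inhibition of the reporter signal at or above 50%; inactive = inhibition below 50%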); conditions: HEK293-TLR3 RL24 IRF3 luciferase reporter, at 10 µM, stronger effect = higher value

Sequence of Muscarinic acetylcholine receptor M4 (Homo sapiens) (P08173 whole entry, looked up): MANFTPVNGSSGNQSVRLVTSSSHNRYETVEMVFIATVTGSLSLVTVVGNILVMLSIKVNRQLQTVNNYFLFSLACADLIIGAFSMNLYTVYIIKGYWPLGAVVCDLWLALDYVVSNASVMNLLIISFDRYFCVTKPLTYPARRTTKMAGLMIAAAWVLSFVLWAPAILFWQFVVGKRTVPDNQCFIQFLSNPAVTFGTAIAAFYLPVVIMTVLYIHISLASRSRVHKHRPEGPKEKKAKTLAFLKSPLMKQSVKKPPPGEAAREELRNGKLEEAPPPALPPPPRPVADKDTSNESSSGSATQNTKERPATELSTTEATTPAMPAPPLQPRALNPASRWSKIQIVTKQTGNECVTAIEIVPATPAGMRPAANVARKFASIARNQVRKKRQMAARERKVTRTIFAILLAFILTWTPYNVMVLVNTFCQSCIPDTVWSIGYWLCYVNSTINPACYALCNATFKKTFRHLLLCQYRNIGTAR
Sequence of Voltage-gated potassium channel subunit beta-2 (Rattus norvegicus) (P62483 whole entry, looked up): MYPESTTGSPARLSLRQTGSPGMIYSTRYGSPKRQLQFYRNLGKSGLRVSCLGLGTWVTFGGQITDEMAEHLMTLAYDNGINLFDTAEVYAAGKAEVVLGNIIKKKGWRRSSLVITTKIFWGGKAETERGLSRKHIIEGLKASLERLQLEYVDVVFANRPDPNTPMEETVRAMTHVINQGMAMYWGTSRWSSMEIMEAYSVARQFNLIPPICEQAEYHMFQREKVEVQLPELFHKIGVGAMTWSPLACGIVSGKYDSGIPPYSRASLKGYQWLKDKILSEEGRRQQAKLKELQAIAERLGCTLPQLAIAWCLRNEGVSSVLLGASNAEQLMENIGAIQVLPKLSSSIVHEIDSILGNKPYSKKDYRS

Row | Structure (SMILES) | cell count [1] | inhibition [1] | inhibition of aggregation [2] | nuclei count [2] [%] | inhibition [3] | nuclei count [3] [%] | fluorescence slope [4] | NADPH fluorescence slope [5] | fluorescence slope [6] | inhibition [7] | inhibition [8]
1 | CC(Oc1ccccc1)C(=O)N1CCCc2ccccc21 (centres undefined) | 474 | 9.1% (inactive) | -2.8% (inactive) | 118 | -43.6% (inactive) | 112 | -0.239 (inactive) | 1.4e-05 (inactive) | 0.00527 (inactive) | 2.1% (inactive) | 29.5% (inactive)
2 | Cc1cccc(N2CCN(C(=O)c3ccc(NS(=O)(=O)c4c(C)noc4C)cc3)CC2)c1C | 334 | 5.4% (inactive) | -23.1% (inactive) | 97.7 | -283% (inactive) | 84.9 | -0.545 (inactive) | -7.3e-05 (inactive) | 0.00603 (inactive) | -6.14% (inactive) | -0.151% (inactive)
3 | Cc1ccc(NC(=O)CSc2nnc(CCCCCNC(=O)OC(C)(C)C)o2)c(C)c1 | 630 | -9.5% (inactive) | 28.5% (inactive) | 94.7 | -28.9% (inactive) | 102 | -0.546 (inactive) | -4e-05 (inactive) | 0.00541 (inactive) | 14.7% (inactive) | 12.1% (inactive)
4 | Cc1ccc(S(=O)(=O)N2CCCC2)cc1S(=O)(=O)N1CCCC1 | 698 | -9% (inactive) | -7.5% (inactive) | 111 | 10.3% (inactive) | 116 | -0.609 (inactive) | -1.2e-05 (inactive) | 0.00607 (inactive) | 13.4% (inactive) | 12.9% (inactive)
5 | CCOc1ccc(OCC)c(NC(=O)C2CCN(S(=O)(=O)c3cnc[nH]3)CC2)c1 | 377 | -1.3% (inactive) | -15.6% (inactive) | 101 | 22.9% (inactive) | 80.4 | -0.572 (inactive) | -2.9e-05 (inactive) | 0.00665 (inactive) | 4.79% (inactive) | 10.8% (inactive)
6 | COc1ccccc1OC(=O)c1ccc(SC)cc1OC | 384 | -15.2% (inactive) | 6.6% (inactive) | 99.3 | 7.8% (inactive) | 116 | -0.57 (inactive) | -2.8e-05 (inactive) | 0.00466 (inactive) | -1.26% (inactive) | 2.42% (inactive)
7 | COCCCNC(=O)CCc1nc(-c2ccccc2Cl)no1 | 476 | 8.6% (inactive) | -10.1% (inactive) | 95.7 | -130% (inactive) | 132 | -0.556 (inactive) | -9.5e-06 (inactive) | 0.00327 (inactive) | 17.7% (inactive) | 23.4% (inactive)
8 | Oc1cccc2ccc(Nc3ccccn3)nc12 | 583 | -9.7% (inactive) | -24.8% (inactive) | 82.5 | 11.4% (inactive) | 99.8 | -0.563 (inactive) | -3.9e-05 (inactive) | 0.0033 (inactive) | 11% (inactive) | 97.5% (active)
9 | Cc1ccc(C)c(C(=O)NC2CC(C)(C)NC(C)(C)C2)c1 | 690 | 0.8% (inactive) | 14% (inactive) | 94 | -8.2% (inactive) | 96 | -0.578 (inactive) | -5.3e-05 (inactive) | 0.00855 (inactive) | -2.48% (inactive) | 9.21% (inactive)
10 | CC(C)(C)OC(=O)N1CCCC1C(=O)N1CCCC1C(=O)N1CCCC1C(=O)O (stereo not drawn) (Boc-Pro-Pro-Pro-OH; configuration not given here) | 302 | -6.9% (inactive) | 4.5% (inactive) | 49.1 | -59.4% (inactive) | 102 | -0.571 (inactive) | -4.7e-05 (inactive) | 0.00689 (inactive) | 5.97% (inactive) | 15.3% (inactive)
11 | O=C(CSc1nnnn1-c1ccccc1)Nc1nsc(-c2ccc(Cl)cc2)n1 | 449 | -4.1% (inactive) | 17.3% (inactive) | 95.1 | 59.2% (inactive) | 130 | -0.561 (inactive) | -3.3e-05 (inactive) | 0.00729 (inactive) | 15.4% (inactive) | 15.1% (inactive)
12 | O=C(NC12CC3CC(CC(C3)C1)C2)C1CCCN1C(=O)NC1CCCCC1 (centres undefined) | 559 | -1.3% (inactive) | 15.8% (inactive) | 96.2 | -17.6% (inactive) | 110 | -0.284 (inactive) | -3.2e-05 (inactive) | 0.00682 (inactive) | -2.83% (inactive) | 28.4% (inactive)
13 | CC(c1ccccc1)N1C(=O)c2ccc(C(=O)NCc3ccco3)cc2C1=O (centres undefined) | 710 | 6.3% (inactive) | -0.8% (inactive) | 107 | 23.2% (inactive) | 93.8 | -0.46 (inactive) | -2.6e-05 (inactive) | 0.00569 (inactive) | -11.4% (inactive) | 51.6% (active)
14 | COc1ccc(S(=O)(=O)N2CCN(C3CCCCCCC3)CC2)cc1 | 360 | 2% (inactive) | 5.1% (inactive) | 105 | -8.4% (inactive) | 108 | -0.533 (inactive) | -5.6e-05 (inactive) | 0.00334 (inactive) | 16.2% (inactive) | 24.3% (inactive)
